Assay results from ChEMBL document CHEMBL1148356, “Synthesis and biological evaluation of 3-heterocyclyl-7,8,9,10-tetrahydro-(7,10-ethano)-1,2,4-triazolo[3,4-a]phthalazines and analogues as subtype-selective inverse agonists for the GABA(A)alpha5 benzodiazepine binding site” (J Med Chem, 2004).

Tests used:
[1] = biological target: T1, GABA-A receptor; alpha-5/beta-3/gamma-2 (Homo sapiens, UniProt P18507+P28472+P31644); assay: Binding affinity towards human alpha-5-beta-3-gamma-2 GABA-A receptor using [3H]Ro-151788 expressed in L(tk-) cells; format: cell-based
T1 sequence (P18507 whole entry): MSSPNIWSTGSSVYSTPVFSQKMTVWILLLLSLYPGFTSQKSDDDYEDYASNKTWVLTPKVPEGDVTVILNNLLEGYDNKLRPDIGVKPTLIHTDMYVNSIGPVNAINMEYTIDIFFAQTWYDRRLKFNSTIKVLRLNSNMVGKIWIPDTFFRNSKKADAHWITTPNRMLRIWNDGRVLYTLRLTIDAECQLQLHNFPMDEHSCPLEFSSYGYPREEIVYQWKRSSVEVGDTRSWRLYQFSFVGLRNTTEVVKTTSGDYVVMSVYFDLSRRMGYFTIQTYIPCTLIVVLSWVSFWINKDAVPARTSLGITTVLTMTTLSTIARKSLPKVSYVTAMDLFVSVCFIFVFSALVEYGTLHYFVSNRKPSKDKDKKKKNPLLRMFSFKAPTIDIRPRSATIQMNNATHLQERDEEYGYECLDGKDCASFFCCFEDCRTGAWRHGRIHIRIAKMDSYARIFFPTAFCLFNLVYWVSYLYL
T1 sequence (P28472 whole entry): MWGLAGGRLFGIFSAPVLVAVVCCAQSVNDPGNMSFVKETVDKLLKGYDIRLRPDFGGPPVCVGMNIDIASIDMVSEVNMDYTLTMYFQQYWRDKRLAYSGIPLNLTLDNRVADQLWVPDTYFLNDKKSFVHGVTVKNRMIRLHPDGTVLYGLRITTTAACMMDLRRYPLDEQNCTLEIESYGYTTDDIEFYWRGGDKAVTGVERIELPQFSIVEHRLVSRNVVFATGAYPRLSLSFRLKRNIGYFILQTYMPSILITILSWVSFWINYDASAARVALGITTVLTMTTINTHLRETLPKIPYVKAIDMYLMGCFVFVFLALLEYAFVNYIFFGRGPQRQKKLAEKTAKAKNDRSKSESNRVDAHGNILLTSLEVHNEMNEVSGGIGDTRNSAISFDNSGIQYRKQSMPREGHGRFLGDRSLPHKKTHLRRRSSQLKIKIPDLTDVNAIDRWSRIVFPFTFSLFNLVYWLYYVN
T1 sequence (P31644 whole entry): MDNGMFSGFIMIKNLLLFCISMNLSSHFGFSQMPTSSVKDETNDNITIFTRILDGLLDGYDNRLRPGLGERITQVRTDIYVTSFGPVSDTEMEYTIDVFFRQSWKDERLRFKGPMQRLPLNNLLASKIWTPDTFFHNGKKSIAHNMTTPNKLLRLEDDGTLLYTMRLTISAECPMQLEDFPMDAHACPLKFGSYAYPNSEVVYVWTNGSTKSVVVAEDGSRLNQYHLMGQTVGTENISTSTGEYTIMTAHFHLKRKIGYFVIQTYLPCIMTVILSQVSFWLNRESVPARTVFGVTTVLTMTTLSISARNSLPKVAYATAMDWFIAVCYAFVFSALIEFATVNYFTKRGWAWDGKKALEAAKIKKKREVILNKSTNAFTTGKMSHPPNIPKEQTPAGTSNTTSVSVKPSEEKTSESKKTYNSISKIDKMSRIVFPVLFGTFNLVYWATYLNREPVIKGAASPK

[2] = biological target: GABA-A receptor; alpha-5/beta-3/gamma-2 (Homo sapiens) (UniProt P18507+P28472+P31644); assay: Percent maximum change in electrophysiological response in Xenopus oocytes expressing alpha-5-beta-3-gamma-2 GABA-A receptor; format: functional, cell-based; conditions: Oocyte
Outline: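 Two-electrode voltage clamp on Xenopus oocytes injected with human GABA-A subunit cDNAs, 24-72 h expression, perfused with modified Barth's medium at pH 7.5, clamped between -40 and -70 mV. The GABA EC20 was titrated against a 3 mM GABA maximum. […] Result is % change of control current, mean ± SE of ≥4 oocytes.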

Ki [1]: 0.8 nM
Efficacy [2]: -45%
SMILES: Cc1cc(-c2nnc3c4ccccc4c(OCc4ccccn4)nn23)no1
